Reference: ChEMBL document CHEMBL3102739, “Synthesis and antiproliferative activity of conformationally restricted 1,2,3-triazole analogues of combretastatins in the sea urchin embryo model and against human cancer cell lines” (Bioorg Med Chem, 2014)
pEC50: −log10 of the molar value. Activity calls are given as the source filed them. No cut-off for these calls is given here.

Tests used:
[1] = Cytotoxicity against human Jurkat/A4 cells assessed as cell death at 1 uM after 48 hrs by trypan blue exclusion assay relative to control; assay type: functional
Method in brief: (§1)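 Compound added to exponentially growing Jurkat or Jurkat/A4 cells in RPMI-1640 with 10% FCS at 37 °C. Viable cells counted directly by trypan blue exclusion after 48 h. EC50 taken by linear interpolation of survival data. Mean±SD from three independent experiments.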

[2] = tested on: Jurkat; assay: Cytotoxicity against human Jurkat cells assessed as cell viability after 48 hrs by trypan blue exclusion assay; assay type: functional, cell-based; method in brief: as §1
[3] = Induction of apoptosis in human Jurkat/A4 cells assessed as active caspase 3 expression at 150 nM after 48 hrs by FITC-conjugated flow cytometric analysis (reference value: 1.1%); assay type: functional
Method in brief: (§2)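 Jurkat or Jurkat/A4 cells treated, then permeabilized per the manufacturer's protocol and stained with FITC-conjugated monoclonal antibody to active caspase-3. Percentage of positive cells (M1 gate) measured by flow cytometry. Untreated cells served as controls.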

[4] = Induction of apoptosis in human Jurkat/A4 cells assessed as active caspase 3 expression at 150 nM after 24 hrs by FITC-conjugated flow cytometric analysis (reference value: 1.1%); assay type: functional; method in brief: as §2
[5] = tested on: Jurkat; assay: Induction of apoptosis in human Jurkat cells assessed as active caspase 3 expression at 15 nM after 48 hrs by FITC-conjugated flow cytometric analysis (reference value: 3.3%); assay type: functional; method in brief: as §2
[6] = tested on: Jurkat; assay: Induction of apoptosis in human Jurkat cells assessed as active caspase 3 expression at 15 nM after 24 hrs by FITC-conjugated flow cytometric analysis (reference value: 3.3%); assay type: functional; method in brief: as §2
[7] = tested on: Jurkat; assay: Induction of apoptosis in human Jurkat cells assessed as active caspase 3 expression at 15 nM by FITC-conjugated flow cytometric analysis; assay type: functional, cell-based; conditions: TDE = time-dependent effect; method in brief: as §2
[8] = tested on: Jurkat/A4; assay: Induction of apoptosis in human Jurkat/A4 cells assessed as Bcl-2 expression at 150 nM after 24 to 48 hrs Western blotting analysis; assay type: functional, cell-based
Method in brief: (§3)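 Treatment 24 or 48 h (Jurkat 15 nM, Jurkat/A4 150 nM for CA4P). Cells washed in ice-cold PBS and lysed 30 min at 4 °C in 20 mM Tris-HCl pH 7.4, 1% Triton X-100, 150 mM NaCl with protease inhibitors. Equal protein run on 12% SDS-PAGE and blotted to PVDF. Probed with monoclonal antibodies to caspase-9, caspase-2, Bcl-2 or XIAP for 2 h at room temperature, then HRP anti-mouse and ECL. β-actin used as loading control.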

[9] = tested on: Jurkat; assay: Induction of apoptosis in human Jurkat cells assessed as Bcl-2 expression at 15 nM after 24 to 48 hrs Western blotting analysis; assay type: functional, cell-based; method in brief: as §3
[10] = tested on: Jurkat/A4; assay: Induction of apoptosis in human Jurkat/A4 cells assessed as reduction of XIAP expression at 150 nM after 24 hrs Western blotting analysis; assay type: functional, cell-based; method in brief: as §3
[11] = tested on: Jurkat; assay: Induction of apoptosis in human Jurkat cells assessed as reduction of XIAP expression at 15 nM after 24 hrs Western blotting analysis; assay type: functional, cell-based; method in brief: as §3
[12] = tested on: Jurkat/A4; assay: Induction of apoptosis in human Jurkat/A4 cells assessed as caspase 2 activation at 150 nM after 24 to 48 hrs by Western blotting analysis; assay type: functional, cell-based; method in brief: as §3
[13] = tested on: Jurkat/A4; assay: Induction of apoptosis in human Jurkat/A4 cells assessed as caspase 9 activation at 150 nM after 24 to 48 hrs by Western blotting analysis; assay type: functional, cell-based; method in brief: as §3
[14] = tested on: Jurkat; assay: Induction of apoptosis in human Jurkat cells assessed as caspase 2 activation at 15 nM after 24 to 48 hrs by Western blotting analysis; assay type: functional, cell-based; method in brief: as §3
[15] = tested on: Jurkat; assay: Induction of apoptosis in human Jurkat cells assessed as caspase 9 activation at 15 nM after 48 hrs by Western blotting analysis; assay type: functional, cell-based; method in brief: as §3
[16] = Cell cycle arrest in human Jurkat/A4 cells assessed as accumulation at sub-G1 phase at 150 nM after 48 hrs by propidium iodide staining-based flow cytometric analysis (reference value: 17.1%); assay type: functional
[17] = tested on: Jurkat/A4; assay: Induction of apoptosis in human Jurkat/A4 cells assessed as micronuclei formation after 48 hrs by May-Grunwald-Giemsa staining-based microscopic analysis; assay type: functional, cell-based
Method in brief: (§4)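 Jurkat or Jurkat/A4 cells treated 48 h, with untreated cells as control. Cells cytospun, stained by May–Grünwald–Giemsa and examined by light microscopy with a 100× objective for micronuclei, membrane-enclosed fragments with unequally segregated chromosomes, and condensed nuclei.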

[18] = tested on: Jurkat/A4; assay: Induction of apoptosis in human Jurkat/A4 cells assessed as small cell fragments with unequally segregated chromosomes enclosed by cell membrane after 48 hrs by May-Grunwald-Giemsa staining-based microscopic analysis; assay type: functional; method in brief: as §4
[19] = tested on: Jurkat; assay: Induction of apoptosis in human Jurkat cells assessed as small cell fragments with unequally segregated chromosomes enclosed by cell membrane after 48 hrs by May-Grunwald-Giemsa staining-based microscopic analysis; assay type: functional; method in brief: as §4
[20] = tested on: Jurkat; assay: Induction of apoptosis in human Jurkat cells assessed as micronuclei formation after 48 hrs by May-Grunwald-Giemsa staining-based microscopic analysis; assay type: functional, cell-based; method in brief: as §4
[21] = tested on: Jurkat; assay: Cell cycle arrest in human Jurkat cells assessed as accumulation at sub-G1 phase at 15 nM after 48 hrs by propidium iodide staining-based flow cytometric analysis (reference value: 12.2%); assay type: functional
[22] = Cell cycle arrest in human Jurkat/A4 cells assessed as decrease in accumulation at G0/G1 phase at 150 nM after 24 hrs by propidium iodide staining-based flow cytometric analysis; assay type: functional
[23] = Cell cycle arrest in human Jurkat/A4 cells assessed as increase in accumulation at G2/M phase at 150 nM after 24 hrs by propidium iodide staining-based flow cytometric analysis; assay type: functional
[24] = tested on: Jurkat; assay: Cell cycle arrest in human Jurkat cells assessed as decrease in accumulation at G0/G1 phase at 15 nM after 24 hrs by propidium iodide staining-based flow cytometric analysis; assay type: functional
[25] = tested on: Jurkat; assay: Cell cycle arrest in human Jurkat cells assessed as increase in accumulation at G2/M phase at 15 nM after 24 hrs by propidium iodide staining-based flow cytometric analysis; assay type: functional

COc1ccc(/C=C\c2cc(OC)c(OC)c(OC)c2)cc1OP(=O)([O-])[O-].[Na+].[Na+] [FOSBRETABULIN DISODIUM]
Activity [1]: <20%
pEC50 [2]: 7.82
Activity [3]: 1.6%
Activity [4]: 2.2%
Activity [5]: 31.6%
Activity [6]: 15%
Activity [7]: tde
Activity [8]: inactive
Activity [9]: inactive
Activity [10]: inactive
Activity [11]: Active
Activity [12]: inactive
Activity [13]: inactive
Activity [14]: Active
Activity [15]: Active
Activity [16]: 24.3%
Activity [17]: Active
Activity [18]: Active
Activity [19]: Active
Activity [20]: Active
Activity [21]: 39.5%
Activity [22]: Active
Activity [23]: Active
Activity [24]: Active
Activity [25]: Active
